Reference: ChEMBL document CHEMBL1129498, “Azole endothelin antagonists. 2. Structure-activity studies” (J Med Chem, 1996)

Legend:
MMQ = experiment: Inhibitory activity was evaluated by measuring the PI hydrolysis in MMQ cell line; format: functional, cell-based, Rattus norvegicus; settings: Rattus norvegicus, MMQ
Outline: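 MMQ cells (0.4 × 10⁶ cells/mL) labeled 16 h with 10 µCi/mL [³H]myoinositol in RPMI, PBS-washed, then held 60 min in buffer A with protease inhibitors and 10 mM LiCl. Compound pre-incubated 5 min, then 1 nM ET-1 challenge for 30 min at 37 °C, stopped with chloroform-methanol. Total inositol phosphates extracted and taken from the aqueous phase by AG1-X8 anion-exchange batch chromatography.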

Endothelin-1 receptor = target: T1, Endothelin-1 receptor (Rattus norvegicus, UniProt P26684); experiment: Inhibitory activity was evaluated against ET- A Binding to Endothelin A receptor in MMQ cell homogenates; format: cell-free
T1 sequence (P26684 whole entry): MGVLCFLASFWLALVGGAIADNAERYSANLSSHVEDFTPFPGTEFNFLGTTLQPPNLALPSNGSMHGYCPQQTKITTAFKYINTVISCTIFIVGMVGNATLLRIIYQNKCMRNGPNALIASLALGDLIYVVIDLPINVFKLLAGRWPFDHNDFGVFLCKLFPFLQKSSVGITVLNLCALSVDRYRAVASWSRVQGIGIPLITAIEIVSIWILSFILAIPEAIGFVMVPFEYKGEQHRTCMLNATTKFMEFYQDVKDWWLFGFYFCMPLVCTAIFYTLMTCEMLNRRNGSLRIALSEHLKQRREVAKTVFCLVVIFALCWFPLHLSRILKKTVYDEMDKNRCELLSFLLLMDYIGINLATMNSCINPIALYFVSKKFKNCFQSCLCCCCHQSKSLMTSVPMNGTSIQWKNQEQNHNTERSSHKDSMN

[1] = target: T2, Endothelin receptor type B (Sus scrofa, UniProt P35463); experiment: Inhibitory activity was evaluated against ET- B Binding to Endothelin B receptor from porcine cerebellar membranes
T2 sequence (P35463 whole entry): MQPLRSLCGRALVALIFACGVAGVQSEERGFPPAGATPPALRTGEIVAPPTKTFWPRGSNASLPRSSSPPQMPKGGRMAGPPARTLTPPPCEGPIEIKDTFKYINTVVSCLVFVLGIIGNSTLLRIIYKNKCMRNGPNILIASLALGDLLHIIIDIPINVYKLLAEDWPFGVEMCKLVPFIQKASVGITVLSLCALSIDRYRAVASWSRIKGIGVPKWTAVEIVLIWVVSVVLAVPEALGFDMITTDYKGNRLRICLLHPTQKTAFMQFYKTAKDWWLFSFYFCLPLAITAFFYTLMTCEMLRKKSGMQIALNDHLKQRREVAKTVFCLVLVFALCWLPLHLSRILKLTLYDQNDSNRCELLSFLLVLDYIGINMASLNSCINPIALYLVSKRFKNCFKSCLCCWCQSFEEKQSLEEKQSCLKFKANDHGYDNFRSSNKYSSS

| IC50 (MMQ) [µM] | IC50 (Endothelin-1 receptor) [µM] | IC50 [1] [µM] | SMILES |
| --- | --- | --- | --- |
| 0.087 | 0.06 | 42 | Cc1[nH]c([C@@H](Cc2cn(C)c3ccccc23)NC(=O)[C@H](CC(C)C)NC(=O)NC2CCCCCC2)nc1C(=O)O |
| – | – | > 100 | Cc1c(C(=O)O)nc([C@@H](Cc2c[nH]c3ccccc23)NC(=O)[C@H](CC(C)C)NC(=O)N2CCCCCC2)n1C |
| 0.78 | – | > 100 | Cc1[nH]c([C@@H](Cc2c[nH]c3ccccc23)NC(=O)[C@H](CC(C)C)NC(=O)N2CCCCCC2)nc1C(=O)O |
| – | 2.9 | > 100 | Cc1oc([C@@H](Cc2c[nH]c3ccccc23)NC(=O)[C@H](CC(C)C)NC(=O)N2CCCCCC2)nc1C(=O)NO |
| – | 0.2 | 56 | Cc1oc([C@@H](Cc2cn(C)c3ccccc23)NC(=O)[C@H](CC(C)C)NC(=O)NC2(C)CCCCC2)nc1C(=O)O |
| – | 0.8 | 67 | Cc1oc([C@@H](Cc2cn(C)c3ccccc23)NC(=O)[C@H](CC(C)C)NC(=O)NC2CC3CCC2C3)nc1C(=O)O (stereo in doubt; 15o) |
| – | 0.73 | 55 | CCn1cc(C[C@@H](NC(=O)[C@H](CC(C)C)NC(=O)NC2CCCCC2)c2nc(C(=O)O)c(C)[nH]2)c2ccccc21 |
| – | 0.4 | 75 | Cc1oc([C@@H](Cc2cn(C)c3ccccc23)NC(=O)[C@H](CC(C)C)NC(=O)NC2CCCCCC2)nc1C(=O)O |
| – | – | > 100 | Cc1c(C(=O)O)nc([C@@H](Cc2c[nH]c3ccccc23)NC(=O)[C@H](CC(C)C)NC(=O)N2CCCCCC2)n1Cc1ccccc1 |
| – | 1.9 | > 100 | Cc1oc([C@@H](Cc2cn(C)c3ccccc23)NC(=O)[C@H](CC(C)C)NC(=O)Nc2ccc(F)cc2)nc1C(=O)O |
| – | 0.066 | 55 | Cc1oc([C@@H](Cc2cn(C)c3ccccc23)NC(=O)[C@H](CC(C)C)NC(=O)Nc2cccc(F)c2)nc1C(=O)O |
| – | 0.12 | > 90 | COC(=O)C1(NC(=O)N[C@@H](CC(C)C)C(=O)N[C@H](Cc2cn(C)c3ccccc23)c2nc(C(=O)O)c(C)o2)CCCCC1 |
| – | 9.6 | > 100 | Cc1oc([C@@H](Cc2c[nH]c3ccccc23)NC(=O)[C@H](CC(C)C)NC(=O)N2CCCCCC2)nc1CC(=O)O |
| – | 2.52 | > 100 | Cc1oc([C@@H](Cc2cn(C)c3ccccc23)NC(=O)[C@H](CC(C)C)NC(=O)NC2CCC(O)CC2)nc1C(=O)O (some centres not stated) |
| – | 0.65 | > 100 | Cc1oc([C@@H](Cc2cn(C)c3ccccc23)NC(=O)[C@H](CC(C)C)NC(=O)NC2CCCCC2C)nc1C(=O)O (some centres not stated) |
| – | 1 | > 100 | CCN(CC)C(=O)N[C@@H](CC(C)C)C(=O)N[C@H](Cc1c[nH]c2ccccc12)c1nc(C(=O)O)c(C)[nH]1 |
| – | – | > 100 | CCn1cc(C[C@@H](NC(=O)[C@H](CC(C)C)NC(=O)NC2CCCCC2)c2nc(C(=O)O)c(C)o2)c2ccccc21 |
| – | 0.141 | 80 | Cc1[nH]c([C@@H](Cc2cn(C)c3ccccc23)NC(=O)[C@H](CC(C)C)NC(=O)NC2CCC(C)CC2)nc1C(=O)O (some centres not stated) |
| – | 0.23 | 48 | Cc1oc([C@@H](Cc2cn(C)c3ccccc23)NC(=O)[C@H](CC(C)C)NC(=O)NC2CCCc3ccccc32)nc1C(=O)O (some centres not stated) |
| – | 0.074 | 66 | Cc1oc([C@@H](Cc2cn(C)c3ccccc23)NC(=O)[C@H](CC(C)C)NC(=O)Nc2ccccn2)nc1C(=O)O |
| – | 2.1 | > 100 | Cc1[nH]c([C@@H](Cc2c[nH]c3ccccc23)NC(=O)[C@H](CC(C)C)NC(=O)NCc2ccccc2)nc1C(=O)O |
| – | 0.45 | 26 | Cc1oc([C@@H](Cc2cn(C)c3ccccc23)NC(=O)[C@H](CC(C)C)NC(=O)NC2CC3CCC2C3)nc1C(=O)O (stereo in doubt; 15p) |
| – | 0.018 | 13 | Cc1[nH]c([C@@H](Cc2cn(C)c3ccccc23)NC(=O)[C@H](CC(C)C)NC(=O)NC2CCCCC2C)nc1C(=O)O (some centres not stated) |
| – | 0.075 | > 100 | Cc1[nH]c([C@@H](Cc2c[nH]c3ccccc23)NC(=O)[C@H](CC(C)C)NC(=O)NC2CCCCC2)nc1C(=O)O |
| – | > 100 | > 100 | Cc1[nH]c([C@@H](Cc2c[nH]c3ccccc23)NC(=O)[C@H](CC(C)C)NS(=O)(=O)N2CCCCCC2)nc1C(=O)O |
| – | > 100 | > 100 | Cc1oc([C@@H](Cc2c[nH]c3ccccc23)NC(=O)[C@H](CC(C)C)NS(=O)(=O)N2CCCCCC2)nc1C(=O)O |

Second part, the molecule before the results:

| SMILES | IC50 (MMQ) [µM] | IC50 (Endothelin-1 receptor) [µM] | IC50 [1] [µM] |
| --- | --- | --- | --- |
| Cc1[nH]c([C@@H](Cc2cn(C)c3ccccc23)NC(=O)[C@H](CC(C)C)NC(=O)NC2CCC(O)CC2)nc1C(=O)O (some centres not stated) | – | 0.11 | > 100 |
| Cc1oc([C@@H](Cc2c[nH]c3ccccc23)NC(=O)[C@H](CC(C)C)NC(=O)N2CCCCCC2)nc1C(=O)NCC(=O)O | – | 1.9 | > 100 |
| CCOC(=O)c1nc([C@@H](Cc2c[nH]c3ccccc23)NC(=O)[C@H](CC(C)C)NC(=O)N2CCCCCC2)oc1C | – | – | 43 |
| Cc1oc([C@@H](Cc2c[nH]c3ccccc23)NC(=O)[C@H](CC(C)C)NC(=O)NCc2ccccc2)nc1C(=O)O | – | 8.7 | 96 |
| Cc1oc([C@@H](Cc2c[nH]c3ccccc23)NC(=O)[C@H](CC(C)C)NC(=O)NC2CCCCC2)nc1C(=O)O | – | – | > 100 |
| Cc1oc([C@@H](Cc2cn(C)c3ccccc23)NC(=O)[C@H](CC(C)C)NC(=O)Nc2c(F)c(F)c(F)c(F)c2F)nc1C(=O)O | – | 3.55 | > 100 |
| Cc1oc([C@@H](Cc2cn(C)c3ccccc23)NC(=O)[C@H](CC(C)C)NC(=O)N2CCCCCC2)nc1C(=O)O | – | 0.62 | > 100 |
| Cc1oc([C@@H](Cc2cn(C)c3ccccc23)NC(=O)[C@H](CC(C)C)NC(=O)NC2CCC(C)CC2)nc1C(=O)O (some centres not stated) | – | – | > 100 |
| Cc1oc([C@@H](Cc2cn(C)c3ccccc23)NC(=O)[C@H](CC(C)C)NC(=O)NC2CCCC(C)C2)nc1C(=O)O (some centres not stated) | – | 0.96 | > 100 |
| Cc1oc([C@@H](Cc2c[nH]c3ccccc23)NC(=O)[C@H](CC(C)C)NC(=O)N2CCCCCC2)nc1C(=O)O | 4.5 | – | > 100 |
| CNC(=O)c1nc([C@@H](Cc2c[nH]c3ccccc23)NC(=O)[C@H](CC(C)C)NC(=O)N2CCCCCC2)oc1C | – | 3 | 65 |
| Cc1oc([C@@H](Cc2cn(C)c3ccccc23)NC(=O)[C@H](CC(C)C)NC(=O)NC23CC4CC(CC(C4)C2)C3)nc1C(=O)O | – | 0.9 | 19 |
| Cc1oc([C@@H](Cc2cn(C)c3ccccc23)NC(=O)[C@H](CC(C)C)NC(=O)NC2C3CC4CC(C3)CC2C4)nc1C(=O)O (some centres not stated) | – | 0.44 | 26 |
| Cc1[nH]c([C@@H](Cc2cn(C)c3ccccc23)NC(=O)[C@H](CC(C)C)NC(=O)N2CCCCCC2)nc1C(=O)O | – | – | > 100 |
| Cc1oc([C@@H](Cc2cn(C)c3ccccc23)NC(=O)[C@H](CC(C)C)NC(=O)n2ccc3ccccc32)nc1C(=O)O | – | 0.058 | 12 |
| Cc1oc([C@@H](Cc2cn(C)c3ccccc23)NC(=O)[C@H](CC(C)C)NC(=O)NC2CCCC2)nc1C(=O)O | – | 0.3 | 99 |
| CCN(CC)C(=O)N[C@@H](CC(C)C)C(=O)N[C@H](Cc1c[nH]c2ccccc12)c1nc(C(=O)O)c(C)o1 | – | 3 | > 100 |
| Cc1oc([C@@H](Cc2cn(C)c3ccccc23)NC(=O)[C@H](CC(C)C)NC(=O)NC2CCCCC2)nc1C(=O)O | – | 0.22 | > 100 |
